Measurements from different studies.
Protocols differ between the studies behind these lines.
MCU: Calcium uniporter protein, mitochondrial (MCU, Homo sapiens, UniProt Q8NE86)

CN[C@@H]1C[C@H]2O[C@@](C)([C@@H]1OC)n1c3ccccc3c3c4c(c5c6ccccc6n2c5c31)C(=O)NC4 — IC50 (Serine/threonine-protein kinase LMTK3 (LMTK3, Homo sapiens, UniProt Q96Q04); enzyme activity; inhibitor; TR-FRET): 0.0045 nM
COc1ccc(C(=O)O)cc1S(=O)(=O)Nc1ccc(C(F)(F)F)cc1N1CCCCC1 — IC50 (Endoplasmic reticulum aminopeptidase 2 (ERAP2, Homo sapiens, UniProt Q6P179, K392N); enzyme activity; inhibitor): 44000 nM
O=C(O)c1c(Cl)c(Cl)c(Cl)c(Cl)c1-c1c2cc(I)c(=O)c(I)c-2oc2c(I)c(O)c(I)cc12 — IC50 (Delta-aminolevulinic acid dehydratase (Homo sapiens, UniProt P13716, C162A/K59N); enzyme activity; inhibitor; absorbance; pH 8): 6900 nM
CC(C)C[C@H](NC(=O)[C@H](Cc1ccccc1)NC(=O)[C@H](Cc1ccc(O)cc1)NC(=O)CNC(=O)[C@H](CCCCN)NC(=O)[C@H](CO)NC(=O)[C@H](CCC(N)=O)NC(=O)CNC(=O)[C@@H](NC(=O)[C@H](CO)NC(=O)[C@@H]1CCCN1C(=O)[C@H](CO)NC(=O)[C@H](CCC(N)=O)NC(=O)[C@H](Cc1ccc(O)cc1)NC(=O)[C@H](CCC(=O)O)NC(=O)[C@H](C)NC(=O)[C@H](CCCCN)NC(=O)[C@@H](N)Cc1ccccc1)C(C)C)C(=O)N[C@@H](Cc1ccccc1)C(=O)N[C@@H](CCCNC(=N)N)C(=O)N1CCC[C@H]1C(=O)N[C@@H](CCCNC(=N)N)C(=O)N[C@@H](CC(N)=O)C(N)=O — IC50 (Neuromedin-U receptor 2 (Mus musculus, UniProt Q8BZ39); ligand displacement; radioligand; cell membranes): 0.03 nM
Cc1ccc(-c2ncn(-c3ccc(Nc4nccc(-c5cccc(N6CCOCC6)c5)n4)cc3)n2)cn1 — IC50 (Mitogen-activated protein kinase 8 (MAPK8, Homo sapiens, UniProt P45983); enzyme activity; inhibitor): 67 nM
C1CNCN2CNCCNCN(CN1)CNCCNC2.[Co+3] — IC50 (MCU; transporter uptake; inhibitor): 131 nM
COc1cc(Nc2ncc(F)c(Nc3ccc4c(n3)NC(=O)C(C)(C)O4)n2)cc(OC)c1OC — IC50 (Adenosine receptor A3 (ADORA3, Homo sapiens, UniProt P0DMS8); cell-free assay; inhibitor): 20 nM
Brc1cc2c(N3CCNCC3)nccn2c1 — IC50 (Beta-secretase 1 (BACE1, Homo sapiens, UniProt P56817); enzyme activity; inhibitor; FRET; pH 5): 600000 nM
N.N.N.N.N.N.N.N.O=C(O)c1cccc1.O=C(O)c1cccc1.[Fe+2].[Fe+2].[N-3].[Ru+4].[Ru+4].c1cccc1.c1cccc1 — IC50 (MCU; transporter uptake; inhibitor): 10.5 nM
N#Cc1nn(C(=O)C2CCCC2)c2ncccc12 — IC50 (Neutrophil elastase (ELANE, Homo sapiens, UniProt P08246); enzyme activity; inhibitor; fluorescence): 160 nM
COc1ccc2[nH]cc(CN3CCC(O)(c4ccc(SC)cc4)CC3)c2c1 — IC50 (D(2) dopamine receptor (DRD2, Homo sapiens, UniProt P14416); ion current): 250 nM
Nc1ncc(-c2nc(N3CCOCC3)nc(N3CCOCC3)n2)c(C(F)F)n1 — IC50 (Serine/threonine-protein kinase mTOR (MTOR, Homo sapiens, UniProt P42345); ligand displacement; TR-FRET): 49.9 nM
